Data on one molecule can be found in ChEMBL document CHEMBL4732120, “Discovery of novel PARP/PI3K dual inhibitors with high efficiency against BRCA-proficient triple negative breast cancer” (Eur J Med Chem, 2021).

The nature of data set [1]: Toxicity in Sprague-Dawley rat assessed as change in body weight at 1000 mg/kg, po administered as single dose measured on day 2 (reference value: 273 +/- 15 g). As to conditions: in vivo, 48 h, time 2 day. It counts as organism-based.
Data set [2] is described as follows: Elimination rate constant in rat liver microsomes measured after 1 hr. It counts as ADME, Microsome. Put shortly: (§1)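 Compound incubated 1 h with mouse, rat, dog, monkey or human liver microsomes. Derived values were the elimination rate constant k, the elimination half-life T1/2 and the intrinsic clearance CLint.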
(In general: Microsomes from liver hold many membrane-bound enzymes, among them those of drug oxidation.)

Data set [3] relates to MDA-MB-468. Briefly: Induction of apoptosis in human MDA-MB-468 cells assessed as viable cells at 1 uM measured after 72 hrs by Annexin V-FITC/propidium iodide staining based flow cytometry (reference value: 95.2%). The class given is functional. To be noted: read-out: Activity. In general terms: Flow cytometry measures light scatter and fluorescence of single cells or particles in a stream.

Data set [4] in a line: Intrinsic clearance in monkey liver microsomes measured after 1 hr. It counts as ADME, Macaca mulatta, Microsome. As to conditions: rhesus monkey, read-out: CLH. A digest of the protocol: as §1
The subject of data set [5] is MDA-MB-468. Briefly: Induction of apoptosis in human MDA-MB-468 cells assessed as necrotic cells at 1 uM measured after 72 hrs by Annexin V-FITC/propidium iodide staining based flow cytometry (reference value: 0.13%). It counts as functional.
In data set [6] the test system is MDA-MB-468. Briefly: Induction of apoptosis in human MDA-MB-468 cells assessed as late apoptotic cells at 1 uM measured after 72 hrs by Annexin V-FITC/propidium iodide staining based flow cytometry (reference value: 0.78%). It counts as functional.
The test system of data set [7] is MDA-MB-468. As to the kind of experiment: Antiproliferative activity against human MDA-MB-468 cells measured after 7 days by Celltiter-glo assay. The class given is functional, cell-based. As to conditions: MDA-MB-468, 168 h. Put shortly: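 MDA-MB-468 cells grown in RPMI1640 with 10% FBS at 37 °C, 5% CO2. Seeded the day before dosing, grown 12 h, then exposed to a range of concentrations for 7 days. Viability read by CellTiter-Glo luminescence after 10 min at room temperature. Inhibition % = (1 − (RLU cpd − blank)/(RLU DMSO − blank)) × 100. IC50 from nonlinear regression of normalized dose-response.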
(In general: In ATP-based viability assays light output follows the ATP content of the culture.)

For data set [8], the target named is Poly [ADP-ribose] polymerase 1 (Homo sapiens, UniProt P09874). Briefly: Inhibition of PARP1 (unknown origin). A digest of the protocol: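 PARP-1 and PI3Kα enzyme inhibition. IC50 taken from dose-response curves and given as mean ± SD of three independent experiments.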
Chain of Poly [ADP-ribose] polymerase 1 (P09874 whole entry): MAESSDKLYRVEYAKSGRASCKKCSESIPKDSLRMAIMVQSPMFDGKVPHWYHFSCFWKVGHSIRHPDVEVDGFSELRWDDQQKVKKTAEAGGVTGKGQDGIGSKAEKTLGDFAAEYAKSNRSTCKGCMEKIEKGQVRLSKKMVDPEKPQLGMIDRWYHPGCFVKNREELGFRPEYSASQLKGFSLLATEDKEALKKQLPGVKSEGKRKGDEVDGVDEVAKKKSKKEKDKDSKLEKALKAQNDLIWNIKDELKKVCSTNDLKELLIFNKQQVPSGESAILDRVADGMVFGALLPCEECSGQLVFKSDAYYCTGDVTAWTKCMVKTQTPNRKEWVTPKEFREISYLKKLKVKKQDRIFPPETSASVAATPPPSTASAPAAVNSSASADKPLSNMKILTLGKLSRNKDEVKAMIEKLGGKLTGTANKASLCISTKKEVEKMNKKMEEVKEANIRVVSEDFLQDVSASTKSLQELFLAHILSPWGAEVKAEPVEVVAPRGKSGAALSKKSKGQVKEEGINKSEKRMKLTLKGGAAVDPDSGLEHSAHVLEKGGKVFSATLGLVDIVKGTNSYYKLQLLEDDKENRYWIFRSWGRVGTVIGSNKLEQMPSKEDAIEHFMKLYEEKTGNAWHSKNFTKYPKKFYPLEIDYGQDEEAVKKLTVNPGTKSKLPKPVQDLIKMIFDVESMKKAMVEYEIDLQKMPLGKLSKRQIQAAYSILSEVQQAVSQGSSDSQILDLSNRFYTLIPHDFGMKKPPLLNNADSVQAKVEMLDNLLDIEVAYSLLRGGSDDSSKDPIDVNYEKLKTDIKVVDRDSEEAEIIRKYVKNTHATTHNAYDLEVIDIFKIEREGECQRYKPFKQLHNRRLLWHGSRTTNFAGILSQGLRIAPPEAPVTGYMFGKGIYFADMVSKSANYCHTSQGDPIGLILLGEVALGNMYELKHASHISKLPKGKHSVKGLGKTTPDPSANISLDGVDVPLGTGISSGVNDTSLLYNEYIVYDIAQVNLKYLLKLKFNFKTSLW
A short description of data set [9]: Toxicity in Sprague-Dawley rat assessed as change in body weight at 1000 mg/kg, po administered as single dose measured during adaptation period (reference value: 258 +/- 13 g). It counts as organism-based. As to conditions: in vivo.

Usually IC50 stands for the concentration that inhibits the measured activity by half.

Regarding `NC(=O)c1cccc2cc(C(=O)N3CCN(c4nc(-c5cnc(NC(=O)CN6CCOCC6)cc5C(F)(F)F)nc(N5CCOCC5)n4)CC3)oc12`, the Activity in [1] was found to be 267 g; with MDA-MB-468 [5] it was 3.47%; with MDA-MB-468 [6] it was 13.5%; in [9] it was 256 g. Also, the k el at 1 h in data set [2] was 0.000275 s⁻¹. Besides, the viability at 1 µM with MDA-MB-468 [3] was found to be 67.2%. Also, the microsomal CLint in data set [4] is 30.7 µL/min/mg. In addition, the 50% inhibitory concentration (IC50) turned out to be 1400 nM in the data set on MDA-MB-468 [7] and 13.8 nM in data set [8].
